In the EternaBench riboswitch data:

Test system: MS2 coat protein
Assay: apparent Kd, MS2 coat protein; higher = weaker binding; RNA-MaP array; FMN 200 µM where present
How it was run: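 SNAP-549-labelled MS2 coat protein, doubled from 0.7 or 1.5 nM to 3 µM, was titrated over designs transcribed by stalled E. coli RNA polymerase on Illumina sequencing-chip clusters. Titrations were run without and then with constant ligand in 100 mM Tris-HCl pH 7.5, 80 mM KCl, 4 mM MgCl2, BSA, DTT, yeast tRNA and Tween-20. The apparent Kd is the median of filtered per-cluster fits to green signal normalised to red-channel RNA signal and control-cluster median Fmax.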

[1] = designed as: OFF switch for flavin mononucleotide, no ligand
[2] = ligand present: flavin mononucleotide, designed as: OFF switch for flavin mononucleotide
[3] = designed as: ON switch for flavin mononucleotide, no ligand
[4] = ligand present: flavin mononucleotide, designed as: ON switch for flavin mononucleotide

| Sequence | apparent Kd [1] | apparent Kd [2] | apparent Kd [3] | apparent Kd [4] |
| --- | --- | --- | --- | --- |
| CCUAGUUGGUAAGGAUAUCCUACACUGUUCUGACCCGUGCAAGCUACAUGAGGAUCACCCAUGUAGGAGAAGGUGCGUCAACGC | 9.11 nM | 9.13 nM | – | – |
| AGACUGAAGCAAGGAUAUUGUAAAGUUAUCGUACAAGAAGGUGCUGUUUAUGUCUCUUUACAUGAGGAUCACCCAUGUUUUUAA | – | – | 22.6 nM | 24.2 nM |
| UGUGGUGAAGUAGGAUAUCAACACACAUGAGGAUCACCCAUGUUAGAUGUGGAUGUUGUAUGUUAUGAGAAGGACUUCGGUGCG | 23.6 nM | 89 nM | – | – |
| GGGUACAUCGGAGGAUAUCAUGUAAAUACAUGAGGAUCACCCAUGUCGAUGGAGACAUCGGAGUUUGAGAAGGCCGAUGUACCG | – | – | 150 nM | 6.58 nM |
| CUCCGGCGUGUAGGAUAUGGAUCCGAUUAGGAUCCAGAAGGACAUGAGGAUCACCCAUGUACAUGUAAACAGUCAUCACCGGAA | 7.61 nM | 18.8 nM | – | – |
| AACAAUGGUUAACAUGAGGAUCACCCAUGUUGGAAGCCUUCACAGGAUAUGUAGCGGGCAUACGCACAGAAGGGUGAUCGCGGU | – | – | 37.5 nM | 32.6 nM |
| UUAUUCUAUAUAGGAUAUUGAUGCAAUUUACCUCAAGAAGGAUAUACAUGAGGAUCACCCAUGUUGGAUAGGGUUAGUUUGUUU | – | – | 79.4 nM | 76.5 nM |
| GCAUGGUGAGGAUAUGCAGAAGGGCAACGGUCAUCAUGACUACAUGAGGAUCACCCAUGUAGAAGGCACACAUG | 44.3 nM | 54.8 nM | – | – |
| CGCAAGUAUACAUGAGGAUCACCCAUGUCAAUCAUGGUAUUCAGAAGGUACAAUUCAAUAUAUAGUAAGGAUAUGAAAUUUGCG | – | – | 107 nM | 112 nM |
| GCCUUAUCGGUCAGGAUAUACACCCGUUAGUUGUUGUAGAAGGGACAUGAGGAUCACCCAUGUACAUUACAUUG | 22.8 nM | 60 nM | – | – |
| UCGACGAAAGUCGAACGAUGUAGCAGAAGGACAUGAGGAUCACCCAUGUCAGCUGUAACAGCCAUGUAGGAUAUGCUACAUCGU | 4.51 nM | 5.53 nM | – | – |
| AAAAAGCGAGGAUAUACAUAGCUAAGACAAAUAAGCAAAAAACAUGAGGAUCACCCAUGUAGAAGGCGCAAAAA | 19.2 nM | 15.4 nM | – | – |
| GACUCGCGCACAGGAUAUCCACGUAGCGGACGUGGAGAAGGGUGACAUGAGGAUCACCCAUGUACGUGAGUCUAGAUCACUUCC | – | – | 40.2 nM | 22.8 nM |
| CACGAUGAUGUAGGAUAUAUGCUGGAAUACAGCAUAGAAGGACAUGAGGAUCACCCAUGUAAAGUGUCUCCAAAUAACAUCGUG | 30.3 nM | 77.5 nM | – | – |
| UCAUUUCUGUAAGGAUAUAUAAACAUGACGAUACAUGAGGAUCACCCAUGUAUAGAAGGUACAAAUACAUAUAAUGCAAUGUUC | 16.9 nM | 12.9 nM | – | – |
| CGUCAUUACUCAGGAUAUGCAUCAUACUUGAGGGCAGAAGGGAGUACAUGAGGAUCACCCAUGUACUAUGGGUGCCUAAGAGGU | 18.7 nM | 101 nM | – | – |
| AAAAAGUUAGGAUAUACAUGAGGAUCACCCAUGUACAUAUAUGGAGAAAAAAACAGUAGUAGAAGGGACAAAAA | 25.6 nM | 35.1 nM | – | – |
| GCUGUCGCAUGAGGAUAUGGUCAGCUUUGCUGACCAGAAGGCAUGUCAAUAGACAUGAGGAUCACCCAUGUAGUUAGGGCGGCU | – | – | 571 nM | 57.4 nM |
| GUCUGGCUAGGAUAUACAGUGUCCACGAGUUAGUUGCUCUAACAUGAGGAUCACCCAUGUAGAAGGAGCGAGAA | 20.5 nM | 63.7 nM | – | – |
| UCAUAACAUGAGGAUCACCCAUGUCAGGAUAUGAUACUAUGUACUUCGGUACAUAGUAUCAGAAGGGACAUGCU | 121 nM | 18.6 nM | – | – |
| AGUUAAUAUCGAGGAUAUCCUCAUCUACAUGAGGAUCACCCAUGUAAACAUGGAGAAGGCGAUAUUAACAGCAUGUUACAUGCA | – | – | 259 nM | 14.9 nM |
| AGUUGGCGAGGAUAUACAUGAGGAUCACCCAUGUGAGAGAAAAAAGUGAGAAAGAAAAGUAGAAGGCGCUGACA | 45.3 nM | 217 nM | – | – |
| ACAUGGAAGUAGAAGGGUAAUACUUUAGAAUGUACCAUUAGAUGAUGUUAUACAGGAUAUGCUAACAUGAGGAUCACCCAUGUG | 25.6 nM | 19.8 nM | – | – |
| ACAUACAUUCGAGGAUAUCGGUGAUUAAUAAUACGAGAAGGCGAUUUAAGGCAUAAAGCCUUAGACAUGAGGAUCACCCAUGUA | – | – | 97.9 nM | 43.8 nM |

| Sequence | apparent Kd [1] | apparent Kd [2] | apparent Kd [3] | apparent Kd [4] |
| --- | --- | --- | --- | --- |
| GCACAUGAUACAGGAUAUGUUUUGGAUUUUAUAUUCAGUUAUAUAAUAUUUACAGAAGGGUAUACAUGAGGAUCACCCAUGUGC | 61.1 nM | 30.8 nM | – | – |
| CCAUCGAGUGUGAGGAUAUGCUGGUCCUUGGAUCAGCAGAAGGCACAUGAGGAUCACCCAUGUGGAAACGGUGG | 26.6 nM | 191 nM | – | – |
| ACGGUGGUCACAGGAUAUCCGGCCCGCGUGCUCGGAGAAGGGUGACUCAGAACCACAUGAGGAUCACCCAUGUGCCUUGCCGUA | – | – | 122 nM | 25.1 nM |
| GGGCCGGUGGAGAAGGAGCUUACGAAACGUAGGCUAGGAUAUCCACAUGAGGAUCACCCAUGUGGGAAUAUCUGAUUUUCGCAG | 4 nM | 5.26 nM | – | – |
| GGAGGAGGAGUGAGGAUAUGGUGGUGGAAACACCACCAGAAGGCACAUGAGGAUCACCCAUGUGAAGAAGAGAA | 18.9 nM | 24.9 nM | – | – |
| GUCAGCUCGUGAGGAUAUACAACACUGCGUCGGCAGUGUAUUAAGAUCACAUGAGGAUCACCCAUGUAGAAGGCACGAGCUGAU | 13.4 nM | 223 nM | – | – |
| GCUAGUCAUGUCAGGAUAUGCUGUACCUUGGUACAGCAGAAGGGACAUGAGGAUCACCCAUGUGCCUAACUAGC | 39 nM | 416 nM | – | – |
| ACAUGAGGAUCACCCAUGUGUGCAUAGGAUAUUGAGGAUUUGGGAUGUUUUUUUGGAUUUGCCCACAAGAAGGAUGAAAGUGUU | – | – | 12.8 nM | 11.3 nM |
| CGUCUAUGCCAGAAGGCAUGAAACAUGAGGAUCACCCAUGUCAAAGACAUGAGGAUAUGGCAUAGACGAAAAGUGCGAAAGCAC | – | – | 4.32 nM | 3.27 nM |
| CGCUCAAGAGAGAAGGAUAGAGUCAGAAGGCGUUACAUGAGGAUCACCCAUGUUUUGUAUAGUAACGAGGAUAUGAAAUGAGCG | 19.7 nM | 15 nM | – | – |
| UCGCUGCGAGGAUAUACGUUUGCGCGUUUUCGUUUGCGCGUACAUGAGGAUCACCCAUGUAGAAGGCGCGCGGC | 14.3 nM | 14.8 nM | – | – |
| CCACGAGACUAAGGAUAUGGAGUGUCAACAUAAAACAUGAGGAUCACCCAUGUAAAGAGUACAAUUCAGAAGGUAGAGACGUGG | – | – | 21.9 nM | 21.5 nM |
| AUAAACGAUCAGGAUAUAUCAAAUCAUAGCUUGAUAGAAGGGAUCACAUGAGGAUCACCCAUGUGAUCUUCUUA | 14 nM | 15.8 nM | – | – |
| CGCUGUCACGCAGGAUAUGCAUUGGAUUACAAUGCAGAAGGGCGAUUACAUGAGGAUCACCCAUGUGUAGACAGUGAAGAAGAG | – | – | 300 nM | 42.3 nM |
| GCUCUAUGCUAGAAGGCGUGAAACAUGAGGAUCACCCAUGUCAGAGAUAUGAGGAUAUAGCAUAGAGCAAAAGACGGAAACGUC | – | – | 13.4 nM | 5.41 nM |
| UCAAUAUAUCAGGAUAUGACUUUUUGUGUUAAGUCAGAAGGGAUAACAUGAGGAUCACCCAUGUGAUAUAGUGA | 52 nM | 58.9 nM | – | – |
| CCAUGUUAGCAGGAUAUGCCAUUAUUCCUUUACGCAGAAGGGCUUACAUGAGGAUCACCCAUGUAACAUUUCAU | 13.4 nM | 29.5 nM | – | – |
| CGGCGGAAAGGAUAUGCAUUAAUAUCAAAAUGUGGGCCACGACAUGAGGAUCACCCAUGUAGAAGGUUCAGCCA | 16.4 nM | 13.3 nM | – | – |
| UAAAUGUCAGGAUAUUGUUAAUUUAGUUGUUUGUAUUAGUUCGAGAAGGGACAUGAGGAUCACCCAUGUUAAUU | 30.2 nM | 36 nM | – | – |
| UACAGACAUGAGGAUCACCCAUGUGAGGAUAUCGAUAACGAUAACAUAAUAUAAACGGCGAGAAGGCACAGCAU | 31.7 nM | 34.9 nM | – | – |
| AUUAUUAAAGUGAGGAUAUCUAGAGCUGCGGCUCUAGAGAAGGCACAUGAGGAUCACCCAUGUCUCAAUUAUUA | 18.7 nM | 54.4 nM | – | – |
| GCUAUCGCAUGAGGAUAUGGUCAGCUUUGCUGACCAGAAGGCAUGUCAUAAGACAUGAGGAUCACCCAUGUAGUUAAGAUAGCA | – | – | 840 nM | 50.5 nM |
| GGGUACAUCGGAGGAUAUCAUGUUAAUACAUGAGGAUCACCCAUGUCGAUGGAGACAUCGGAGAUUGAGAAGGCCGAUGUACCG | – | – | 322 nM | 11.4 nM |
| GGCUCAUUGACAUUAAUGUGCAGACAGGAUAUCCACGGCGGUUCCUACAUGAGGAUCACCCAUGUGGAGAAGGGUCGCUAAUGG | 14.4 nM | 33 nM | – | – |
